Calls of active or inactive are those of the source.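 How the source made its calls, unless noted: active means viability at or under a set limit in both replicates, limit being median viability minus 3 SD (cut at about 48% in these data, passing the limit was not always enough); inconclusive means at or under the limit in just one replicate; inactive means at or above the limit in both replicates.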
Legend:
[1] = Her2 expression decrease, cell viability multiplex – SKBR3 breast tumor cells, AlphaScreen, ATP viability, primary screen (AID 461;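 active means Her2 level under about 52% in both replicate screens, with viability over 70% of control, limit read from the data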;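 on Her2 level: lower value means less Her2 protein in the cells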;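 on viability: percent of carrier control wells set as 100% viability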); settings: SKBR3 Her2 protein level, 18-24 h, measured here: SKBR3 viability, ATP luminescence, at 10 µM
[2] = target: Receptor tyrosine-protein kinase erbB-2 (Homo sapiens) (UniProt P04626); assay: as above; settings: 18-24 h, at 10 µM, stronger effect = lower value
Chain of Receptor tyrosine-protein kinase erbB-2 (Homo sapiens) (P04626 whole entry, looked up): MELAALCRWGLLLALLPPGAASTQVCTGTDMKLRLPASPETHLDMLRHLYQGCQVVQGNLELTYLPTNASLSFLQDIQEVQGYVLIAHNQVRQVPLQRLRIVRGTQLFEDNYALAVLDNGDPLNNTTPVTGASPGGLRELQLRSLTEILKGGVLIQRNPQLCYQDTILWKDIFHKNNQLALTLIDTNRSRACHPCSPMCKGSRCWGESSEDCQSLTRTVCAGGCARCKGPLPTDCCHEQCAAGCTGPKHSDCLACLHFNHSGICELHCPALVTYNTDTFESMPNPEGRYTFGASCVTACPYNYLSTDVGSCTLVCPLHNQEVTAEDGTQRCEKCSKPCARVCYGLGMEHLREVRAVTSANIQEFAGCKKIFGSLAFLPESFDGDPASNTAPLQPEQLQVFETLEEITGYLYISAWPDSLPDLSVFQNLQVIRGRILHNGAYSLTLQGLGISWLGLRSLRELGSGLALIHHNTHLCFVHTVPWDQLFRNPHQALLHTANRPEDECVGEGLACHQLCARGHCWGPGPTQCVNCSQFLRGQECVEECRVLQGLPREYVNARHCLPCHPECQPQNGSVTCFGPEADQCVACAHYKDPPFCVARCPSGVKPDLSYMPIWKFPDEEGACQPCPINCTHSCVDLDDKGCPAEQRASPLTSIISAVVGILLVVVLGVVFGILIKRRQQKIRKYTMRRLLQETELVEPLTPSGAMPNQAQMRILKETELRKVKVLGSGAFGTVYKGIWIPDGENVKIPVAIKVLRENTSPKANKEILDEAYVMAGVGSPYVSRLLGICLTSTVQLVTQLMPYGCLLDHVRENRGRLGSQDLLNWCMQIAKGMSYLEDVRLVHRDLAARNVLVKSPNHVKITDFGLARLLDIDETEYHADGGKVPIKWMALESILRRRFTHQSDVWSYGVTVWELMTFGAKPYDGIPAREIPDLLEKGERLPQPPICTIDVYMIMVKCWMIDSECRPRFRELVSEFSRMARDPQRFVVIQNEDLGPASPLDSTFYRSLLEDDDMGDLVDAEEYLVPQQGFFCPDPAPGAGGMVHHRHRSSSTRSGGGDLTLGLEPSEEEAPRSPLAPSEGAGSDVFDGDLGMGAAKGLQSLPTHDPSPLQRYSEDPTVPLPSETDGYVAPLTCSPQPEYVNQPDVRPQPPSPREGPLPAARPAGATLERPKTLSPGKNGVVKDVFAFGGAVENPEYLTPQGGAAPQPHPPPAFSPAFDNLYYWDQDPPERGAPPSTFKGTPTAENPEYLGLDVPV

[3] = reduced viability of SK-BR-3 breast cancer cells – cell-based, 24 h, human, pilot screen (AID 572;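 active means viability at or below 10% of carrier control in both of two separate runs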;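 further: compound exposure lasted between 18 and 24 h rather than exactly 24 h; 100% = carrier-treated control wells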); settings: SK-BR-3 viability, CellTiter-Glo luminescence, at 10 µM, stronger effect = lower value
[4] = HUVEC growth inhibition – cell-based, human, primary screen (AID 575;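 active means viability at or below 30% in both replicate assays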;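 further: 100% = median of untreated cell wells with 0.1% DMSO on each plate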); settings: HUVEC proliferation, CellTiter-Glo luminescence, 72 h; at 10 µM; stronger effect = lower value
In short: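 System – primary HUVEC, no more than 12 passages · Medium – Low-serum (2% FBS) EBM, supplemented · Times – 72 h exposure, 37 °C, 5% CO2, 30 min RT equilibration · Measured by – luminescent ATP assay · Read-out – % viability relative to median vehicle-well signal on each plate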

[5] = H69AR cell proliferation blockers – human, duplicate replicates, primary screen (AID 580); settings: H69AR lung tumor cells viability, ATP luminescence, 72 h; at 10 µM; stronger effect = lower value;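 further: 100% = mean luminescence of untreated wells and 0% = no signal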
[6] = MRP1 drug-resistance reversers in H69AR cells – cell-based, doxorubicin co-treatment, pilot screen (AID 601;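 active means viability loss from added drug above about 55%, and viability with drug at most 40%, in both replicates, limit read from the data, passing the limit was not always enough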); settings: CellTiter-Glo, 72 h, at 10 µM; for differential viability (reversal): stronger effect = higher value
[7] = yeast transport mutant growth inhibition pilot in 384-well plates, post-Golgi transport modulator project (AID 636; in the data active means inhibition above about 31%); settings: absorbance 615 nm, about 18 h, stronger effect = higher value
[8] = growth suppression of yeast trafficking mutant, preliminary HTS, modulators of trafficking downstream of Golgi apparatus project, 1536-format plate, OD 615 nm (AID 637; in the data active means inhibition above about 30%); settings: yeast transport mutant growth, absorbance 615 nm, 18 h; stronger effect = higher value
[9] = H69AR cells + 2 uM doxorubicin, measured here: viability with 2 uM doxorubicin, stronger effect = lower value
[10] = H69AR cells, compound alone cytotoxicity

SMILES | viability [1] | Her2 level [2] | viability [3] | viability [4] | viability [5] | differential viability (reversal) ([6]; H69AR cells + 2 uM doxorubicin) | viability [6, 9] | viability [6, 10] | inhibition [7] | inhibition [8]
O=C(COC(=O)c1ccccc1O)Nc1ccc(OC(F)F)cc1 | 78% | 123% (inactive) | 78% (inactive) | 93.7% (inactive) | 93.2% (inactive) | 2.67% (inactive) | 90.5% | 93.2% | 5.14% (inactive) | 32.4% (active)
COc1ccc(S(=O)(=O)N2CCCC2C(=O)Nc2ccc(C)cc2)cc1 (stereo not given) | 88% | 105% (inactive) | 88% (inactive) | 92.2% (inactive) | 89.2% (inactive) | -8.78% (inactive) | 98% | 89.2% | -4.86% (inactive) | -4.1% (inactive)
O=C(O)c1ccc(COc2c(F)c(F)cc(F)c2F)cc1 | 114% | 93.5% (inactive) | 114% (inactive) | 101% (inactive) | 103% (inactive) | 0.99% (inactive) | 102% | 103% | -5.73% (inactive) | -0.79% (inactive)
O=C(c1ccccc1F)N1CCN(Cc2cccc(Cl)c2)CC1 | 101% | 104% (inactive) | 101% (inactive) | 107% (inactive) | 100% (inactive) | 16.8% (inactive) | 83.6% | 100% | -5.32% (inactive) | -2.86% (inactive)
O=C(Nc1ccccc1N1CCN(c2ccc(F)cc2)CC1)c1ccccc1 | 95% | 96% (inactive) | 95% (inactive) | 78.5% (inactive) | 93.8% (inactive) | 9.15% (inactive) | 84.6% | 93.8% | -5.87% (inactive) | 4.13% (inactive)
COCCN(C(=O)Cn1nnc2ccccc21)C(C(=O)NC1CCCC1)c1cc(OC)ccc1OC (stereo not given) | 86% | 106% (inactive) | 86% (inactive) | 101% (inactive) | 93.9% (inactive) | -0.19% (inactive) | 94.1% | 93.9% | -0.8% (inactive) | -4.92% (inactive)
CCOC(=O)C1=C(C)Nc2ncnn2C1c1ccccc1F (stereo not given) | 94% | 110% (inactive) | 94% (inactive) | 116% (inactive) | 95.6% (inactive) | -5% (inactive) | 101% | 95.6% | -0.92% (inactive) | -1.29% (inactive)
Cc1ccc(N2CC(C(=O)N3CCN(C(=O)c4ccco4)CC3)CC2=O)cc1 (stereo not given) | 96.5% | 91% (inactive) | 96.5% (inactive) | 104% (inactive) | 96.1% (inactive) | -1.97% (inactive) | 98.1% | 96.1% | 0.39% (inactive) | -1.29% (inactive)
COc1ccc(-n2ncc3c(NCCCN4CCOCC4)ncnc32)cc1 | 102% | 102% (inactive) | 102% (inactive) | 103% (inactive) | 109% (inactive) | 4.54% (inactive) | 104% | 109% | -6.13% (inactive) | 7.87% (inactive)
O=C1N2c3ccccc3CCc3cccc(c32)C1(O)C(F)(F)F (stereo not given) | 94.5% | 90.5% (inactive) | 94.5% (inactive) | 96.4% (inactive) | 95.7% (inactive) | 0.66% (inactive) | 95% | 95.7% | -5.87% (inactive) | 6.56% (inactive)
CC(C)CN(C(=O)COC(=O)Cc1n[nH]c(=O)c2ccccc12)C1CCS(=O)(=O)C1 (stereo not given) | 97.5% | 98.5% (inactive) | 97.5% (inactive) | 93.6% (inactive) | 90.1% (inactive) | 4.47% (inactive) | 85.7% | 90.1% | -3.12% (inactive) | -1.75% (inactive)
Fc1ccc(Cn2nnc(-c3ccc(CN4CCOCC4)cc3)n2)cc1 | 88% | 122% (inactive) | 88% (inactive) | 108% (inactive) | 103% (inactive) | 6.81% (inactive) | 96.3% | 103% | 84.7% (active) | 43% (active)
O=C(O)CCc1ccc(-c2cccs2)o1 | 94% | 86% (inactive) | 94% (inactive) | 95.9% (inactive) | 95.9% (inactive) | 4.25% (inactive) | 91.6% | 95.9% | -0.26% (inactive) | -5.67% (inactive)
CN1C(=O)CC(N2CCC(C(N)=O)(N3CCCCC3)CC2)C1=O (stereo not given) | 104% | 86% (inactive) | 104% (inactive) | 104% (inactive) | 98.9% (inactive) | 7.3% (inactive) | 91.6% | 98.9% | -6.8% (inactive) | 5.25% (inactive)
COc1cccc(CNc2cccc3cccnc23)c1O | 102% | 82.5% (inactive) | 102% (inactive) | 73.5% (inactive) | 78.4% (inactive) | -14.6% (inactive) | 93% | 78.4% | -3.16% (inactive) | -1.97% (inactive)
CCCc1nn(CCc2ccccn2)c(N)c1CC | 114% | 91% (inactive) | 114% (inactive) | 89.4% (inactive) | 96.5% (inactive) | 3.08% (inactive) | 93.5% | 96.5% | -6% (inactive) | 0.66% (inactive)

SMILES | viability [1] | Her2 level [2] | viability [3] | viability [4] | viability [5] | differential viability (reversal) ([6]; H69AR cells + 2 uM doxorubicin) | viability [6, 9] | viability [6, 10] | inhibition [7] | inhibition [8]
Cc1cc(=O)oc2ccc(OCC(=O)N3CCC(C)CC3)cc12 | 87% | 90% (inactive) | 87% (inactive) | 92.3% (inactive) | 96.3% (inactive) | 5.65% (inactive) | 90.7% | 96.3% | -1.05% (inactive) | 1.15% (inactive)
COc1ccc(N(CC(=O)N2CCN(Cc3ccc4c(c3)OCO4)CC2)S(C)(=O)=O)cc1OC | 106% | 89.5% (inactive) | 106% (inactive) | 108% (inactive) | 96.2% (inactive) | 9.96% (inactive) | 86.2% | 96.2% | -8.67% (inactive) | -2.58% (inactive)
COc1ccc(C(=O)NCCSc2ccccn2)cc1 | 97% | 108% (inactive) | 97% (inactive) | 102% (inactive) | 96% (inactive) | 17.4% (inactive) | 78.6% | 96% | -7.07% (inactive) | 0.32% (inactive)
O=C(CP(=O)(CO)CO)c1ccc(Cl)cc1 | 100% | 95% (inactive) | 100% (inactive) | 100% (inactive) | 101% (inactive) | 8.5% (inactive) | 92.3% | 101% | -0.26% (inactive) | -2.18% (inactive)
O=C(CN(CCc1ccccc1)C(=O)CN1C(=O)COc2ccccc21)NCc1ccco1 | 88.5% | 87.5% (inactive) | 88.5% (inactive) | 102% (inactive) | 78.6% (inactive) | 0.605% (inactive) | 78% | 78.6% | -0.65% (inactive) | -1.15% (inactive)
CCC1SC2=NC(C)=C(C(=O)OC)C(c3ccc(C)cc3)N2C1=O (stereo not given) | 94% | 96% (inactive) | 94% (inactive) | 109% (inactive) | 99.6% (inactive) | 9% (inactive) | 90.6% | 99.6% | -3.51% (inactive) | -1.59% (inactive)
N=c1c(C(=O)NCc2ccc3c(c2)OCO3)cc2c(=O)n3ccccc3nc2n1Cc1cccnc1 | 73.5% | 68% (inactive) | 73.5% (inactive) | 87% (inactive) | 78.8% (inactive) | -0.53% (inactive) | 79.3% | 78.8% | -2.47% (inactive) | -2.3% (inactive)
Cn1cc(C(=O)c2ccc(F)cc2)cc1-c1nc2ccccc2n1C | 91% | 65% (inactive) | 91% (inactive) | 76% (inactive) | 102% (inactive) | 10% (inactive) | 92% | 102% | -0.4% (inactive) | 1.64% (inactive)
COc1ccc(S(=O)(=O)N2CCOCC2)cc1C(=O)Nc1cc(C)on1 | 102% | 124% (inactive) | 102% (inactive) | 102% (inactive) | 93.9% (inactive) | 8.07% (inactive) | 85.8% | 93.9% | -3.42% (inactive) | -9.83% (inactive)
c1cn2cc(CSC3CCCCC3)nc2s1 | 84% | 80% (inactive) | 84% (inactive) | 86.5% (inactive) | 97.2% (inactive) | 10.9% (inactive) | 86.4% | 97.2% | -7.16% (inactive) | 6.35% (inactive)
c1ccn2c(SCc3cn4ccsc4n3)nnc2c1 | 104% | 93.5% (inactive) | 104% (inactive) | 104% (inactive) | 110% (inactive) | 14% (inactive) | 95.7% | 110% | -8.49% (inactive) | 3.49% (inactive)
Cc1nc(CNS(=O)(=O)c2cc(C)c(C)cc2C)cs1 | 99% | 89% (inactive) | 99% (inactive) | 121% (inactive) | 94.3% (inactive) | 4.38% (inactive) | 89.9% | 94.3% | -7.57% (inactive) | 1.67% (inactive)
COCCN(C(=O)c1csnn1)C(C(=O)NC1CCCCC1)c1cccs1 (stereo not given) | 100% | 89% (inactive) | 100% (inactive) | 94.7% (inactive) | 98.9% (inactive) | 11% (inactive) | 87.9% | 98.9% | -7.6% (inactive) | 2.86% (inactive)
Cc1ccc(-c2nn3c(=O)c(C)nnc3s2)cc1 | 112% | 112% (inactive) | 112% (inactive) | 112% (inactive) | 104% (inactive) | 12.8% (inactive) | 90.9% | 104% | -2.97% (inactive) | -5% (inactive)
CC1CN(C(=O)c2scc3c2OCCO3)CC(C)O1 (stereo not given) | 102% | 76% (inactive) | 102% (inactive) | 101% (inactive) | 104% (inactive) | 12.1% (inactive) | 91.9% | 104% | -7.3% (inactive) | 5.24% (inactive)
Cn1nnnc1SCc1cn2cccnc2n1 | 112% | 90.5% (inactive) | 112% (inactive) | 101% (inactive) | 89.3% (inactive) | -0.09% (inactive) | 89.4% | 89.3% | -5.33% (inactive) | -3.33% (inactive)

From PubChem BioAssay
